Assay results as given in ChEMBL document CHEMBL1152384, “First steps in the direction of synthetic, allosteric, direct inhibitors of thrombin and factor Xa” (Bioorg Med Chem Lett, 2009).
Activity calls are given as the source filed them. No cut-off for these calls is given here.

What was measured:
[1] = target: Coagulation factor X (Homo sapiens) (UniProt P00742); experiment: Inhibition of human factor 10a assessed as residual activity at < 4.3 mM by spectrophotometry
How it was run: (§1)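 Factor Xa activity followed by spectrophotometric measurement of the initial rate of hydrolysis of the chromogenic substrate S-2772, with and without benzofuran inhibitor. Residual activity is taken relative to the uninhibited enzyme.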

[2] = target: Prothrombin (Homo sapiens) (UniProt P00734); experiment: Inhibition of human thrombin assessed as residual activity at < 4.3 mM by spectrophotometry
How it was run: (§2)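 Thrombin activity read spectrophotometrically as the initial rate of hydrolysis of the chromogenic substrate Spectrozyme TH, with and without benzofuran inhibitor. Residual activity is expressed relative to the uninhibited enzyme.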

[3] = target: Coagulation factor X (Homo sapiens) (UniProt P00742); experiment: Inhibition of human factor 10a assessed as residual activity at […] by spectrophotometry; how it was run: as §1
[4] = target: Prothrombin (Homo sapiens) (UniProt P00734); experiment: Inhibition of human thrombin assessed as residual activity at 2.9 mM by spectrophotometry; how it was run: as §2
[5] = target: Prothrombin (Homo sapiens) (UniProt P00734); experiment: Inhibition of human thrombin assessed as residual activity at 400 uM by spectrophotometry; how it was run: as §2
[6] = target: Coagulation factor X (Homo sapiens) (UniProt P00742); experiment: Inhibition of human factor 10a assessed as residual activity at 2.6 mM by spectrophotometry; how it was run: as §1
[7] = target: Coagulation factor X (Homo sapiens) (UniProt P00742); experiment: Inhibition of human factor 10a assessed as decrease in catalytic rate per uM of S-2772 hydrolysis at 2.6 mM by Michaelis-Menten analysis relative to control
How it was run: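 Factor Xa kinetics: initial rates of S-2772 hydrolysis measured spectrophotometrically at pH 7.4 and 25 °C over a range of substrate levels, with and without inhibitor. The hyperbolic dependence of rate on substrate was fitted to obtain KM and VMAX. Catalytic rate was compared with the inhibitor-free reaction.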

[8] = target: Prothrombin (Homo sapiens) (UniProt P00734); experiment: Inhibition of human thrombin assessed as residual activity at 4.3 mM by spectrophotometry; how it was run: as §2

Sequence of Coagulation factor X (Homo sapiens) (P00742 41-179 limits assumed): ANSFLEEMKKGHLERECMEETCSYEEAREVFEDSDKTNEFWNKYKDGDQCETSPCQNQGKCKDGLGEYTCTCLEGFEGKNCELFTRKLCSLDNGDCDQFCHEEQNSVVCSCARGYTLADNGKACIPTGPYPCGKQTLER
Sequence of Coagulation factor X (Homo sapiens) (P00742 235-488 limits assumed): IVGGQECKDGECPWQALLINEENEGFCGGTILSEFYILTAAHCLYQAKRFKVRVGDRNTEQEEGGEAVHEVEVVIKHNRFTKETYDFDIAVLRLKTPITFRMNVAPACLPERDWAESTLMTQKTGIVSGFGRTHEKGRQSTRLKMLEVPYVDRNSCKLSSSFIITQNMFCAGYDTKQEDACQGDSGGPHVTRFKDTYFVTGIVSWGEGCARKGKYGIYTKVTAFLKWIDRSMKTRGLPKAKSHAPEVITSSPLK

Compound | Activity [1] | Activity [2] | Activity [3] | Activity [4] | Activity [5] | also measured
COc1cc2oc(C)c(COS(=O)(=O)O)c2cc1OS(=O)(=O)O | inactive | inactive | – | – | – | –
CCOC(=O)c1c(C)oc2cc(OC)c(O)cc12 | inactive | inactive | – | – | – | –
Cc1oc2cc(O)c(O)cc2c1C(=O)O | – | – | Active | > 40% | Active | –
COc1cc2oc(C)c(CCC(=O)O)c2cc1OS(=O)(=O)O | – | – | Active | > 40% | Active | –
COc1cc2oc(C)c(C(=O)O)c2cc1O | – | – | Active | > 40% | Active | –
CCOC(=O)c1c(C)oc2cc(O)c(OC)cc12 | inactive | inactive | – | – | – | –
CCOC(=O)CCc1c(C)oc2cc(OC)c(OS(=O)(=O)O)cc12 | inactive | inactive | – | – | – | –
COc1cc2oc(C)c(C(=O)O)c2cc1OS(=O)(=O)O | – | – | Active | > 40% | Active | Activity [6]: 42%
COc1cc2c(C(=O)O)c(C)oc2cc1OS(=O)(=O)O | – | – | Active | > 40% | Active | fold change (FC) [7]: 3.6; Activity [6]: 86%; Activity [8]: Active
Cc1oc2cc(OS(=O)(=O)O)c(OS(=O)(=O)O)cc2c1C(=O)O | – | – | Active | > 40% | Active | Activity [6]: 75%
CCOC(=O)CCc1c(C)oc2cc(OC)c(O)cc12 | inactive | inactive | – | – | – | –
CCOC(=O)c1c(C)oc2cc(OC)c(OS(=O)(=O)O)cc12 | inactive | inactive | – | – | – | –
COc1cc2oc(C)c(CCC(=O)O)c2cc1O | – | – | Active | > 40% | Active | Activity [6]: > 40%
COc1cc2oc(C)c(CO)c2cc1O | inactive | inactive | – | – | – | –
CCOC(=O)c1c(C)oc2cc(O)c(O)cc12 | inactive | inactive | – | – | – | –
CCOC(=O)c1c(C)oc2cc(OS(=O)(=O)O)c(OC)cc12 | inactive | inactive | – | – | – | –
CCOC(=O)c1c(C)oc2cc(OS(=O)(=O)O)c(OS(=O)(=O)O)cc12 | inactive | inactive | – | – | – | –
